Measured values: ChEMBL document CHEMBL3774372, “Design, physico-chemical properties and biological evaluation of some new N-[(phenoxy)alkyl]- and N-{2-[2-(phenoxy)ethoxy]ethyl}aminoalkanols as anticonvulsant agents” (Bioorg Med Chem, 2016)
Calls of active or inactive are those of the source.

Assays:
Mus musculus [1] = experiment: Neurotoxicity in mouse at 100 mg/kg, ip after 0.5 hrs by rotarod test; type: toxicity, organism-based; conditions: in vivo
Procedure, shortened: (§1)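 Mice were dosed ip with compound suspended in 0.5% methylcellulose. Rotarod: a 1 in. knurled rod turning at 6 rpm. Neurotoxicity was scored as failure to stay on the rod for at least 1 min in each of three trials. Results are given as the number of animals affected out of the number tested.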

Mus musculus [2] = experiment: Neurotoxicity in mouse at 30 mg/kg, ip after 4 hrs by rotarod test; type: toxicity, organism-based; conditions: in vivo; procedure, shortened: as §1
Mus musculus [3] = experiment: Anticonvulsant activity in mouse assessed as protection against maximal electric shock-induced seizures at 100 mg/kg, ip measured after 4 hrs; type: functional, organism-based
Procedure, shortened: (§2)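 Mice dosed ip with suspension in 0.5% methylcellulose; maximal electroshock applied at the listed time after dosing. Protection = abolition of hindlimb tonic extension component of seizure; reported as animals protected/animals tested.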

Mus musculus [4] = experiment: Anticonvulsant activity in mouse assessed as protection against subcutaneous pentylenetetrazol-induced seizures at 100 mg/kg, ip measured after 4 hrs; type: functional, organism-based
Procedure, shortened: (§3)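 Mice dosed ip as 0.5% methylcellulose suspension; pentylenetetrazole 85 mg/kg in 0.9% NaCl injected subcutaneously into posterior midline, animals watched at least 30 min. Protection = no threshold seizure (single clonic spasm episode lasting ≥5 s); scored protected/tested.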

Mus musculus [5] = experiment: Anticonvulsant activity in mouse assessed as protection against maximal electric shock-induced seizures at 10 mg/kg, ip measured after 0.5 hrs; type: functional, organism-based; procedure, shortened: as §2
Mus musculus [6] = experiment: Anticonvulsant activity in mouse assessed as protection against maximal electric shock-induced seizures at 30 mg/kg, ip measured after 0.5 hrs; type: functional, organism-based; procedure, shortened: as §2
Mus musculus [7] = experiment: Anticonvulsant activity in mouse assessed as protection against subcutaneous pentylenetetrazol-induced seizures at 30 mg/kg, ip measured after 0.5 hrs; type: functional, organism-based; procedure, shortened: as §3
Mus musculus [8] = experiment: Anticonvulsant activity in mouse assessed as protection against maximal electric shock-induced seizures at 100 mg/kg, ip measured after 0.5 hrs; type: functional, organism-based; procedure, shortened: as §2
Mus musculus [9] = experiment: Anticonvulsant activity in mouse assessed as protection against maximal electric shock-induced seizures at 30 mg/kg, ip measured after 4 hrs; type: functional, organism-based; procedure, shortened: as §2
Mus musculus [10] = experiment: Neurotoxicity in mouse at 100 mg/kg, ip after 4 hrs by rotarod test; type: toxicity, organism-based; conditions: in vivo; procedure, shortened: as §1
Mus musculus [11] = experiment: Anticonvulsant activity in mouse assessed as protection against maximal electric shock-induced seizures at 3 mg/kg, ip measured after 0.5 hrs; type: functional, organism-based; procedure, shortened: as §2
Mus musculus [12] = experiment: Anticonvulsant activity in mouse assessed as protection against subcutaneous pentylenetetrazol-induced seizures at 100 mg/kg, ip measured after 0.5 hrs; type: functional, organism-based; procedure, shortened: as §3
Mus musculus [13] = experiment: Neurotoxicity in mouse at 300 mg/kg, ip after 0.5 hrs by rotarod test; type: toxicity, organism-based; conditions: in vivo; procedure, shortened: as §1
Mus musculus [14] = experiment: Neurotoxicity in mouse at 30 mg/kg, ip after 0.5 hrs by rotarod test; type: toxicity, organism-based; conditions: in vivo; procedure, shortened: as §1
Mus musculus [15] = experiment: Anticonvulsant activity in mouse assessed as protection against subcutaneous pentylenetetrazol-induced seizures at 30 mg/kg, ip measured after 4 hrs; type: functional, organism-based; procedure, shortened: as §3
Mus musculus [16] = experiment: Neurotoxicity in mouse at 300 mg/kg, ip after 4 hrs by rotarod test; type: toxicity, organism-based; conditions: in vivo; procedure, shortened: as §1
Vibrio harveyi [17] = experiment: Mutagenicity in Vibrio harveyi BB7 assessed as number of colonies after 48 hrs (reference value: 13 to 14 no_unit); type: ADME, organism-based; conditions: in vivo
Procedure, shortened: (§4)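 Vibrio harveyi mutagenicity test: test compound was added to exponentially growing cultures (A600 = 0.1, 30 °C) and grown to OD600 0.3–0.4. Then 5 × 10^6 cells were plated on BOSS agar with neomycin (final 100 µg/mL) and incubated 48 h at 30 °C. Neomycin-resistant colonies were counted. Triplicate; controls were water, DMSO and NQNO 40 ng/mL.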

Vibrio harveyi [18] = experiment: Mutagenicity in Vibrio harveyi BB7M assessed as number of colonies after 48 hrs (reference value: 13 to 14 no_unit); type: ADME, organism-based; conditions: in vivo; procedure, shortened: as §4
Vibrio harveyi [19] = experiment: Antimutagenic activity against Vibrio harveyi BB7 assessed as inhibition of NQNO-induced mutagenicity after 48 hrs; type: functional
Procedure, shortened: (§5)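 V. harveyi cultures grown exponentially to A600 0.1 at 30 °C, exposed to test compound for 15 min, then to NQNO, and grown on to A600 0.3–0.4. 5 × 10⁶ cells plated on BOSS agar with neomycin (100, final). Neomycin-resistant colonies counted after 48 h at 30 °C. Result given as % inhibition of NQNO mutagenicity; three independent repeats.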

Vibrio harveyi [20] = experiment: Mutagenicity in Vibrio harveyi BB7XM assessed as number of colonies after 48 hrs (reference value: 14 no_unit); type: ADME, organism-based; conditions: in vivo; procedure, shortened: as §4
Vibrio harveyi [21] = experiment: Antimutagenic activity against Vibrio harveyi BB7X assessed as inhibition of NQNO-induced mutagenicity after 48 hrs; type: functional; procedure, shortened: as §5
Vibrio harveyi [22] = experiment: Antimutagenic activity against Vibrio harveyi BB7M assessed as inhibition of NQNO-induced mutagenicity after 48 hrs; type: functional; procedure, shortened: as §5
Vibrio harveyi [23] = experiment: Antimutagenic activity against Vibrio harveyi BB7XM assessed as inhibition of NQNO-induced mutagenicity after 48 hrs; type: functional; procedure, shortened: as §5
Vibrio harveyi [24] = experiment: Mutagenicity in Vibrio harveyi BB7X assessed as number of colonies after 48 hrs (reference value: 15 to 16 no_unit); type: ADME, organism-based; conditions: in vivo; procedure, shortened: as §4
Mus musculus [25] = experiment: Anticonvulsant activity in mouse assessed as protection against subcutaneous pentylenetetrazol-induced seizures at 300 mg/kg, ip measured after 4 hrs; type: functional, organism-based; procedure, shortened: as §3
Rattus norvegicus [26] = experiment: Neurotoxicity in rat at 30 mg/kg, po after 4 hrs by rotarod test; type: toxicity, organism-based; conditions: in vivo
Rattus norvegicus [27] = experiment: Neurotoxicity in rat at 30 mg/kg, po after […] by rotarod test; type: toxicity, organism-based; conditions: in vivo
Rattus norvegicus [28] = experiment: Neurotoxicity in rat at 30 mg/kg, po after 2 hrs by rotarod test; type: toxicity, organism-based; conditions: in vivo
Rattus norvegicus [29] = experiment: Anticonvulsant activity in rat assessed as protection against maximal electric shock-induced seizures at 30 mg/kg, po measured after […]; type: functional, organism-based
Rattus norvegicus [30] = experiment: Anticonvulsant activity in rat assessed as protection against maximal electric shock-induced seizures at 30 mg/kg, po measured after 0.5 hrs; type: functional, organism-based
Procedure, shortened: (§6)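 Rats dosed ip or orally as 0.5% methylcellulose suspension; maximal electroshock at listed time. Protection = abolition of hindlimb tonic extension; 4 rats per group, scored protected/tested.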

Rattus norvegicus [31] = experiment: Anticonvulsant activity in rat assessed as protection against maximal electric shock-induced seizures at 30 mg/kg, po measured after 4 hrs; type: functional, organism-based; procedure, shortened: as §6
Rattus norvegicus [32] = experiment: Neurotoxicity in rat at 30 mg/kg, po after 1 hr by rotarod test; type: toxicity, organism-based; conditions: in vivo
Rattus norvegicus [33] = experiment: Anticonvulsant activity in rat assessed as protection against maximal electric shock-induced seizures at 30 mg/kg, po measured after 2 hrs; type: functional, organism-based; procedure, shortened: as §6
Rattus norvegicus [34] = experiment: Neurotoxicity in rat at 30 mg/kg, po after 0.5 hrs by rotarod test; type: toxicity, organism-based; conditions: in vivo
Mus musculus [35] = experiment: Neurotoxicity in mouse at 100 mg/kg, ip after 2 hrs by rotarod test; type: toxicity, organism-based; conditions: in vivo; procedure, shortened: as §1
Mus musculus [36] = experiment: Anticonvulsant activity in mouse assessed as protection against maximal electric shock-induced seizures at 300 mg/kg, ip measured after 0.5 hrs; type: functional, organism-based; procedure, shortened: as §2
Rattus norvegicus [37] = experiment: Anticonvulsant activity in rat assessed as protection against maximal electric shock-induced seizures at 30 mg/kg, po measured after 1 hr; type: functional, organism-based; procedure, shortened: as §6
Mus musculus [38] = experiment: Anticonvulsant activity in mouse assessed as protection against maximal electric shock-induced seizures at 300 mg/kg, ip measured after 4 hrs; type: functional, organism-based; procedure, shortened: as §2
Mus musculus [39] = experiment: Anticonvulsant activity in mouse assessed as protection against subcutaneous pentylenetetrazol-induced seizures at 300 mg/kg, ip measured after 0.5 hrs; type: functional, organism-based; procedure, shortened: as §3

Compound | Activity (Mus musculus [1]) | Activity (Mus musculus [2]) | Activity (Mus musculus [3]) | Activity (Mus musculus [4]) | Activity (Mus musculus [6]) | Activity (Mus musculus [7]) | Activity (Mus musculus [8]) | Activity (Mus musculus [9]) | Activity (Mus musculus [10]) | Activity (Mus musculus [12]) | Activity (Mus musculus [13]) | Activity (Mus musculus [14]) | Activity (Mus musculus [15]) | Activity (Rattus norvegicus [26]) | Activity (Rattus norvegicus [27]) | Activity (Rattus norvegicus [28]) | Activity (Rattus norvegicus [32]) | Activity (Rattus norvegicus [34]) | also measured
Cc1cc(C)c(OCCN[C@H](C)CO)c(C)c1 | Toxic | Non-toxic | inactive | inactive | Active | inactive | Active | inactive | Non-toxic | inactive | Toxic | Non-toxic | inactive | – | – | – | – | – | Activity (Mus musculus [5]): inactive; Activity (Mus musculus [11]): inactive
Cc1cccc(C)c1OCCOCCNC(C)CO (stereo unspecified) | Toxic | Non-toxic | inactive | inactive | inactive | inactive | – | inactive | Non-toxic | – | Toxic | Non-toxic | inactive | – | – | – | – | – | Activity (Mus musculus [16]): Non-toxic; Activity (Vibrio harveyi [17]): 24; Activity (Vibrio harveyi [18]): 27; inhibition (INH) (Vibrio harveyi [19]): 70%; Activity (Vibrio harveyi [20]): 19; inhibition (INH) (Vibrio harveyi [21]): 27%; inhibition (INH) (Vibrio harveyi [22]): 75%; inhibition (INH) (Vibrio harveyi [23]): 48%; Activity (Vibrio harveyi [24]): 29
CCC(CO)NCCOCCOc1c(C)cccc1C (stereo unspecified) | Toxic | Non-toxic | inactive | – | inactive | inactive | Active | inactive | – | inactive | Toxic | Non-toxic | inactive | – | – | – | – | – | Activity (Mus musculus [25]): inactive
Cc1cccc(C)c1OCCOCCN[C@@H]1CCCC[C@H]1O (racemic) | Non-toxic | Non-toxic | inactive | inactive | inactive | inactive | Active | inactive | Non-toxic | inactive | Toxic | Non-toxic | inactive | Non-toxic | Non-toxic | Non-toxic | Non-toxic | Non-toxic | Activity (Vibrio harveyi [17]): 29; Activity (Rattus norvegicus [29]): inactive; Activity (Vibrio harveyi [18]): 26; Activity (Rattus norvegicus [30]): inactive; Activity (Rattus norvegicus [31]): inactive; inhibition (INH) (Vibrio harveyi [19]): 82%; Activity (Vibrio harveyi [20]): 22; Activity (Rattus norvegicus [33]): inactive; inhibition (INH) (Vibrio harveyi [21]): 52%; inhibition (INH) (Vibrio harveyi [22]): 75%; inhibition (INH) (Vibrio harveyi [23]): 33%; Activity (Vibrio harveyi [24]): 25
Cc1cccc(OCCN2CCC(O)CC2)c1C | – | – | – | – | – | – | – | – | Non-toxic | – | – | – | – | – | – | – | – | – | Activity (Mus musculus [35]): Non-toxic
Cc1cc(C)c(OCCNCC(O)c2ccccc2)c(C)c1 (stereo unspecified) | Non-toxic | Non-toxic | inactive | – | inactive | inactive | Active | inactive | Non-toxic | inactive | – | Non-toxic | – | Non-toxic | Non-toxic | Non-toxic | Non-toxic | Non-toxic | Activity (Mus musculus [36]): Active; Activity (Mus musculus [16]): Non-toxic; Activity (Rattus norvegicus [37]): inactive; Activity (Mus musculus [38]): Active; Activity (Rattus norvegicus [29]): inactive; Activity (Mus musculus [39]): inactive
Cc1cc(C)c(OCCNC(C)CO)c(C)c1 (stereo unspecified) | Toxic | Non-toxic | inactive | inactive | inactive | inactive | Active | inactive | Non-toxic | inactive | Toxic | Non-toxic | inactive | Non-toxic | Non-toxic | Non-toxic | Non-toxic | Non-toxic | Activity (Rattus norvegicus [37]): inactive; Activity (Rattus norvegicus [31]): inactive; Activity (Rattus norvegicus [33]): inactive
